Calls of active or inactive are those of the source. The rule behind the calls is not given here.
Legend:
PC-3 [1] = test: Induction of nitric oxide production in human PC-3 cells assessed as nitrite level at 100 uM measured after 12 to 48 hrs by Griess assay; assay type: functional; conditions: time 12-48 hrs
Procedure, shortened: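 PC3 cells were seeded at 1×10^4 per well and grown 24 h, then moved to serum-free RPMI with 100 μM compound for 12, 24 or 48 h at 37 °C. Supernatant was mixed with 1% sulfanilamide in 2.5% H3PO4 (10 min, dark), then 0.1% NED (10 min, 37 °C), and A540 was read. Nitrite was calculated from a NaNO2 curve (0–100 μM). Controls were DMSO and SNP 100 μM. Data from ≥3 independent experiments in triplicate, mean ± SD.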

PC-3 [2] = test: Induction of morphological changes in human PC-3 cells assessed as loss of adhesion at 0.24 uM measured after 24 hrs in presence of antioxidant N-acetyl-L-cysteine by phase contrast microscopy; assay type: functional, cell-based
Procedure, shortened: (§1)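 PC3 cells were seeded at 1×10^5 per well in 6-well plates and treated after 24 h, with or without 1 mM N-acetyl-L-cysteine. The same observation field was imaged by phase contrast microscopy at 1, 2, 3, 4 and 24 h. DMSO vehicle served as control.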

MCF7 = test: Cytotoxicity against human MCF7 cells assessed as reduction in cell viability measured after 48 hrs by CCK-8 assay; assay type: functional, cell-based; conditions: MCF7, 48 h
Procedure, shortened: (§2)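 CCK-8 viability: cells grown in RPMI-1640 with 10% FBS, 1×10^4 per well, attached 24 h, then medium replaced with fresh medium containing a range of compound concentrations for 48 h at 37 °C, 5% CO2. CCK-8 added 3 h, absorbance 450 nm; vehicle control set as 100%. IC50 by nonlinear regression, mean ± SD, at least two experiments in triplicate.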

PC-3 [3] = test: Induction of apoptosis in human PC-3 cells assessed as effect on BCL2 gene expression at 0.24 uM measured after 3 hrs by qPCR analysis; assay type: functional, cell-based
Procedure, shortened: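 Seeded 1×10^5 cells per well in 6-well plates; PC3 treated 3 h. Total RNA extracted, qPCR; each target normalized to reference gene (β-actin) by efficiency-corrected ΔΔCt (Pfaffl) against a control calibrator sample, efficiencies from amplification profiles. Mean ± SEM of four independent experiments.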

[4] = Selectivity index, ratio of IC50 for cytotoxicity against human PNT2 cells to IC50 for cytotoxicity against human PC-3 cells; assay type: toxicity, cell-based; conditions: PNT2 cells versus PC-3 cells, read-out: Ratio IC50
Procedure, shortened: (§3)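 CCK-8 was added for 3 h and A450 read, with vehicle set as 100% viability. IC50 was fitted by nonlinear regression from ≥2 experiments in triplicate. SI = normal-cell IC50 divided by the matched cancer-cell IC50.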

[5] = Selectivity index, ratio of IC50 for cytotoxicity against human MCF-10A cells to IC50 for cytotoxicity against human MCF7 cells; assay type: toxicity, cell-based; conditions: MCF-10A cells versus MCF7 cells, read-out: Ratio IC50; procedure, shortened: as §3
PC-3 [6] = test: Induction of apoptosis in human PC-3 cells assessed as late apoptotic cells at 0.24 uM measured after 6 hrs by Alexa Fluor 488-annexin V/propidium iodide staining based flow cytometry (reference value: 3.37%); assay type: functional
[7] = Cytotoxicity against human MCF-10A cells assessed as reduction in cell viability measured after 48 hrs by CCK-8 assay; assay type: toxicity, cell-based; procedure, shortened: as §2
PC-3 [8] = test: Cell cycle arrest in human PC-3 cells assessed as down regulation of cyclin D1 expression at 0.24 uM measured after 3 hrs by Western blot analysis; assay type: functional, cell-based
Procedure, shortened: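 Western blot: PC3 seeded 1×10^7 per 100 mm dish, treated 3 h or 6 h, lysed in RIPA with protease/phosphatase inhibitors; 50 μg protein on 12% SDS-PAGE, PVDF transfer, 5% milk block, anti-cyclin D1 (1:1000) overnight at 4 °C, HRP anti-rabbit secondary, β-actin loading control, ECL detection and band densitometry; two independent experiments.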

[9] = Cytotoxicity against human PNT2 cells assessed as reduction in cell viability measured after 48 hrs by CCK-8 assay; assay type: toxicity, cell-based; procedure, shortened: as §2
PC-3 [10] = test: Cytotoxicity against human PC-3 cells assessed as reduction in cell viability at 0.24 uM measured after 24 hrs in presence of antioxidant N-acetyl-L-cysteine by SRB assay; assay type: functional, cell-based
Procedure, shortened: (§4)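 SRB assay: PC3 seeded 1×10^4 per well, after 24 h exposed 24 h at 37 °C, 5% CO2 with or without 1 mM N-acetyl-L-cysteine; vehicle 0.1% DMSO. Fixed with 15% TCA at 4 °C for 1 h, dried, stained 0.4% sulforhodamine B, dye solubilized in 10 mM Tris, absorbance 540 nm; ANOVA/Tukey.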

PC-3 [11] = test: Cytotoxicity against human PC-3 cells assessed as reduction in cell viability measured after 48 hrs by CCK-8 assay; assay type: functional, cell-based; conditions: PC-3, 48 h; procedure, shortened: as §2
OVCAR-3 = test: Cytotoxicity against human OVCAR-3 cells assessed as reduction in cell viability measured after 48 hrs by CCK-8 assay; assay type: functional, cell-based; conditions: OVCAR-3, 48 h; procedure, shortened: as §2
PC-3 [12] = test: Induction of morphological changes in human PC-3 cells assessed as cell rounding at 0.05 uM measured after 24 hrs by phase contrast microscopy; assay type: functional, cell-based; procedure, shortened: as §1
PC-3 [13] = test: Cytotoxicity against human PC-3 cells assessed as cell growth inhibition at 0.05 uM measured after 48 hrs in presence of 0.5 to 50 uM NO scavenger carboxy-PTIO by CCK-8 assay; assay type: functional, cell-based
Procedure, shortened: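 PC3 at 1×10^4 cells per well attached 24 h, pretreated 1 h with carboxy-PTIO (0, 0.50, 3.13, 6.25, 12.50, 25, 50 μM), then compound added for 48 h; washed three times with PBS, growth read by CCK-8 as percent inhibition versus control cells; two experiments in triplicate.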

PC-3 [14] = test: Cytotoxicity against human PC-3 cells assessed as reduction in cell viability at 0.05 uM measured after 24 hrs in presence of antioxidant N-acetyl-L-cysteine by SRB assay; assay type: functional, cell-based; procedure, shortened: as §4
PC-3 [15] = test: Induction of ROS generation in human PC-3 cells at 0.05 uM measured after 30 mins by CellROX reagent based flow cytometry; assay type: functional, cell-based
Procedure, shortened: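 PC3 seeded 1×10^5 per well in 6-well plates, after 24 h treated together with CellROX green (5 μM final) for 30 min at 37 °C; 0.1% DMSO negative control, 1 mM H2O2 positive control. Cells collected and CellROX-positive fraction measured by flow cytometry.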

PC-3 [16] = test: Cell cycle arrest in human PC-3 cells assessed as reduction in cell accumulation at G0/G1 phase at 0.05 uM measured after 3 hrs by propidium iodide staining based flow cytometry; assay type: functional
Procedure, shortened: (§5)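 PC3 cells seeded 1×10^5 per well in 6-well plates, exposed 3 h, with or without 1 mM N-acetyl-L-cysteine pretreatment; vehicle 0.1% DMSO. Harvested with trypsin-EDTA, fixed in 75% ethanol in PBS at 4 °C for 30 min, stained 1 h with RNase (1.5 mg mL^-1) and propidium iodide (90 μg mL^-1); DNA content by flow cytometry. Phase fractions compared with control by ANOVA/Tukey.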

PC-3 [17] = test: Cell cycle arrest in human PC-3 cells assessed as reduction in cell accumulation at S phase at 0.05 uM measured after 3 hrs by propidium iodide staining based flow cytometry; assay type: functional; procedure, shortened: as §5
PC-3 [18] = test: Cell cycle arrest in human PC-3 cells assessed as reduction in cell accumulation at S phase in presence of antioxidant N-acetyl-L-cysteine at 0.05 uM measured after 3 hrs by propidium iodide staining based flow cytometry; assay type: functional; procedure, shortened: as §5

Row | SMILES | Activity (PC-3 [1]) [µM] | Activity (PC-3 [2]) | IC50 (MCF7) [µM] | Activity (PC-3 [3]) | selectivity ratio [4] | selectivity ratio [5] | Activity (PC-3 [6]) [%] | IC50 at 48 h [7] [µM] | Activity (PC-3 [8]) | IC50 at 48 h [9] [µM] | Activity (PC-3 [10]) | IC50 (PC-3 [11]) [nM] | IC50 (OVCAR-3) [nM] | Activity (PC-3 [12]) | growth inhibition (GI) (PC-3 [13]) | Activity (PC-3 [14]) | Activity (PC-3 [15]) | Activity (PC-3 [16]) | Activity (PC-3 [17]) | Activity (PC-3 [18])
1 | COc1cc(/C=C/C(=O)N2CCC=CC2=O)cc(OC)c1OCCCOc1no[n+]([O-])c1S(=O)(=O)c1ccccc1 | 23.5 | inactive | 1.2 | inactive | 75.5 | 3 | 43.61 | 3.5 | Active | 17.8 | inactive | 240 | 400 |  |  |  |  |  |  | 
2 | COc1cc(/C=C/C(=O)N2CCC=CC2=O)cc(OC)c1OCCCCCCCCCCCCOc1no[n+]([O-])c1S(=O)(=O)c1ccccc1 | 23.5 |  | 7.9 |  | 285 | 15.7 |  | 123 |  | 14.1 |  | 50 | 120 | Active | inactive | inactive | Active | Active; Significant Reduction Observed | Active | Active

Reference: ChEMBL document CHEMBL6134784, “Furoxan-piplartine hybrids as effective NO donors and ROS inducers in PC3 cancer cells: design, synthesis, and biological evaluation” (RSC Med Chem, 2024)
